The source of these data is ChEMBL document CHEMBL1132106, “Synthesis, biological activity, and conformational analysis of four seco-D-15,19-bisnor-1alpha,25-dihydroxyvitamin D analogues, diastereomeric at C17 and C20” (1999).

Assay [1] relates to HL-60. Put plainly: In vitro induction of cell differentiation in HL-60 cells relative to 1,25(OH)2D3 (100). The assay is classed as functional, Homo sapiens. In outline: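 HL-60 cells seeded at 4×10^4 cells/mL in RPMI 1640 with 20% FCS and gentamycin, 37 °C, 5% CO2. Compounds added in ethanol (final <0.2%) one day later, then cultured 4 days. Differentiation read as NBT reduction: 1×10^6 cells/mL mixed with PMA (200 ng/mL) and NBT ([…]), 30 min at 37 °C. Formazan-positive cells counted by hemacytometer.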

Assay [2] deals with Mus musculus. As to the kind of experiment: Hypercalcemic effect by daily sc injection of compound was measured as serum calcium concentration in vitamin D-replete normal NMRI mice relative to 1,25(OH)2D3 (100). The assay is classed as functional. In outline:
(§1)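 Vitamin D-replete normal NMRI mice given compound or solvent by daily subcutaneous injection for 7 consecutive days. Serum calcium concentration used as the read-out.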

Assay [3] deals with T1, Vitamin D3 receptor (Sus scrofa) (UniProt A3RGC1).
T1 sequence (whole entry): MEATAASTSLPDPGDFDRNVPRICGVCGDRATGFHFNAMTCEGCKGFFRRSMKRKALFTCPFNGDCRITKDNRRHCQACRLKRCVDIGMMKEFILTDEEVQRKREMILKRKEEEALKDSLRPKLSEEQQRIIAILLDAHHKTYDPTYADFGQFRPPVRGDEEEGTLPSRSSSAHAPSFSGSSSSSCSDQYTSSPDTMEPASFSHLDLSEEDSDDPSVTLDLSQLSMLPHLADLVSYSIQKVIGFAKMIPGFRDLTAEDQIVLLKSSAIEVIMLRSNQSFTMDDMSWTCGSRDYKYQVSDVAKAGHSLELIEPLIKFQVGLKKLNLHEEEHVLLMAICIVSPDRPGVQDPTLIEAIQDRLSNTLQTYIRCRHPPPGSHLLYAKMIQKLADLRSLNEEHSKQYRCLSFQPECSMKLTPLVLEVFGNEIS
Put plainly: Binding affinity for porcine intestinal Vitamin D3 receptor (VDR) relative to 1,25(OH)2D3 (100). In a few lines:
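Competition with [3H]1,25(OH)2D3 for receptor in high-speed supernatant of normal pig intestinal mucosa homogenate. Incubated 20 h at 4 °C, then dextran-coated charcoal phase separation. Relative affinity from the concentration displacing 50% of tracer, referenced to 1,25(OH)2D3 at 100%.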

Assay [4] concerns the target T2, Vitamin D-binding protein (Homo sapiens) (UniProt P02774).
T2 sequence (whole entry): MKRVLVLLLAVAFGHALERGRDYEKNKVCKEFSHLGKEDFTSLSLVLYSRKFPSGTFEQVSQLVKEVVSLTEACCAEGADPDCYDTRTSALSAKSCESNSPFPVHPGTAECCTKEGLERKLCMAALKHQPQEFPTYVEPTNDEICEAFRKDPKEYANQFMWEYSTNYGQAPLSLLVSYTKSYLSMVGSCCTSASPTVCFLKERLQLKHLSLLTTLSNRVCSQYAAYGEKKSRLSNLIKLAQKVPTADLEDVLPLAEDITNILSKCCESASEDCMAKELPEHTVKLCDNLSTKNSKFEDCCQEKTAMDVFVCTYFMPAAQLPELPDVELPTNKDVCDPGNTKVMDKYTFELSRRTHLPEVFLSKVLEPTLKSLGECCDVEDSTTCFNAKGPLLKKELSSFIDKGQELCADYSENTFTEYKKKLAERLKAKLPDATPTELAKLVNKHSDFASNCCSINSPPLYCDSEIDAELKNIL
As to the kind of experiment: Binding affinity for human vitamin D binding protein (hDBP) relative to 1,25(OH)2D3 (100). In outline: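 Competition with [3H]1,25(OH)2D3 for human serum DBP (0.18 μM), purified by affinity chromatography. Ligands added in 5 μL ethanol. Incubated 3 h at 4 °C in 0.01 M Tris-HCl with 0.154 M NaCl, pH 7.4. Bound and free separated with cold dextran-coated charcoal. Activity expressed relative to 1,25(OH)2D3 set at 100.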

For assay [5], the system named is Keratinocyte cell line. Put plainly: In vitro proliferative activity on keratinocyte cells. The assay is classed as functional, Homo sapiens. In a few lines: (§2)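 Human foreskin keratinocytes isolated by overnight Dispase digestion and grown in serum-free keratinocyte medium with pituitary extract and EGF. Seeded at 5×10^3 cells/well in medium without insulin. After 1 day, serial dilutions added in ethanol (<0.2% final) for 72 h. Then [3H]thymidine 1 μCi/well for 2 h and incorporation counted.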

For assay [6], the system named is MCF7. Put plainly: In vitro cell proliferative activity on MCF-7 cells. The format is functional, Homo sapiens. In outline: (§3)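 MCF-7 cells grown in DMEM/F12 with 10% heat-inactivated FCS, glutamine, penicillin and streptomycin, 37 °C, 5% CO2. Seeded at 5×10^3 cells/well. Compounds added after 24 h and incubated 72 h. Then 1 μCi [3H]thymidine per well for 4 h, cells harvested and radioactivity counted. Triplicate cultures. Activity expressed relative to 1,25(OH)2D3 set at 100.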

In assay [7] the test system is Mus musculus. As to the kind of experiment: In Vivo evaluation for the calcemic activity in vitamin D-replete normal in NMRI mice. The format is functional. In outline:
as §1

Assay [8] concerns the target T3, Vitamin D-binding protein (Rattus norvegicus) (UniProt P04276).
T3 sequence (whole entry): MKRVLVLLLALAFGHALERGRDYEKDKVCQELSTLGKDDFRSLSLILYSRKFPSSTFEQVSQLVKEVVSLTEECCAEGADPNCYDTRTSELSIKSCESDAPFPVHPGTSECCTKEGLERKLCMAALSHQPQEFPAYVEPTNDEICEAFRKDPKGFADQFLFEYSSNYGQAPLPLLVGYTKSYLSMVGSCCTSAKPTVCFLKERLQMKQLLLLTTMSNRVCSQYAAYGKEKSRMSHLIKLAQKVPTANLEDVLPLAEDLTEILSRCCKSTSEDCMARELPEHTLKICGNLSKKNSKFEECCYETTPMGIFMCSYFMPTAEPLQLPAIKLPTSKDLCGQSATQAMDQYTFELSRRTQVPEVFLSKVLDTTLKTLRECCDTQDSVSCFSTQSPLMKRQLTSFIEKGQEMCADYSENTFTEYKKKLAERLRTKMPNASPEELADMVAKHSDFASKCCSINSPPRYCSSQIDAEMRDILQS
Put plainly: Binding affinity for rat Vitamin D binding protein.

The test system of assay [9] is Gallus gallus. Put plainly: In Vivo evaluation for the calcemic activity in vitamin D-replete normal in ICA chick. The assay is classed as functional.
Assay [10] has as its target T3, Vitamin D-binding protein (Rattus norvegicus). Put plainly: Binding affinity for rat vitamin D binding protein (DBP) relative to 1,25(OH)2D3 (100).
Assay [11] has as its system Keratinocyte cell line. Put plainly: Inhibition of human skin keratinocyte proliferation relative to 1,25(OH)2D3 (100). The assay is classed as functional. In a few lines: as §2
Assay [12] relates to MCF7. Put plainly: Antiproliferative activity on MCF-7 cells relative to 1,25(OH)2D3 (100). The format is functional, Homo sapiens. In a few lines:
as §3

With `C=C1/C(=C/C=C2/CCC[C@]3(C)C([C@H](C)CC#CC(C)(C)O)=CC[C@@H]23)C[C@@H](O)C[C@@H]1O`, the Relative activity in [1] stood at 950. In assay [2], the “Hypercalcemic activity relative to 1,25(OH)2D3 (=100)” value is on record as 8. The Relative binding affinity in assay [3] was determined as 85; in [4] it was 0.

For `C=C1/C(=C\C=C2/CCC[C@]3(C)[C@@H]([C@H](C)CCCC(C)(C)O)CC[C@@H]23)C[C@@H](O)C[C@@H]1O` [CALCITRIOL], the Activity in assay [1], in assay [5] and in [6] was 100 throughout. The “Ca2+ serum” value in assay [7] was 100. For the same compound, the Binding affinity in [3], in assay [8] and in assay [4] was 100 in each case. Besides, the ICA in assay [9] was 100.

For `C=C1/C(=C\C=C2/CCC[C@]3(C)[C@@H]([C@H](C)[C@H](C)CCC(C)(C)O)CC[C@@H]23)C[C@@H](O)C[C@@H]1O`, the Relative activity in [1] was 1.3. The Relative binding affinity in [3] worked out at 1.7; in assay [10], 0.45. In assay [9], the ICA is recorded as 25.

`C=C1/C(=C\C=C2/CCC[C@]3(C)[C@@H]([C@H](C)OCCC(C)(C)O)CC[C@@H]23)C[C@@H](O)C[C@@H]1O` [MAXACALCITOL] came in with a Relative activity in [1] of 197. Also, the “Hypercalcemic activity relative to 1,25(OH)2D3 (=100)” value in [2] is 0.3. Besides, the Relative binding affinity came out at 18 in [3] and 0 in assay [4].

In assay [1], `C=C1/C(=C\C=C2/CCC[C@]3(C)[C@@H]([C@@H](C)[C@H](C)CCC(C)(C)O)CC[C@@H]23)C[C@@H](O)C[C@@H]1O` showed a Relative activity of 11900. Besides, the values for the Relative binding affinity in assay [3] and in assay [10] were 2000 and 0.25, respectively. Also, the ICA in assay [9] was 50.

As for `C[C@H](CCCC(C)(C)O)[C@H](C)[C@@]1(C)CCC/C(=C\C=C2C[C@@H](O)C[C@H](O)C2)C1`, the Relative activity in assay [1] came out at 75; in assay [11], 60; in assay [12], 75. In addition, the “Hypercalcemic activity relative to 1,25(OH)2D3 (=100)” value in assay [2] is listed as 0.25. The values for the Relative binding affinity in [3] and in assay [4] were 8 and 0, respectively.

In the case of `C[C@H]([C@@H](C)CCCC(C)(C)O)[C@@]1(C)CCC/C(=C\C=C2C[C@@H](O)C[C@H](O)C2)C1`, the Relative activity in assay [1] is 10; in assay [11], 80; in assay [12] it was 40. Also, in assay [2], the “Hypercalcemic activity relative to 1,25(OH)2D3 (=100)” value is 0.25. In addition, the results for the Relative binding affinity in assay [3] and in [4] were 10 and 0, respectively.

As to `C[C@H](CCCC(C)(C)O)[C@@H](C)[C@@]1(C)CCC/C(=C\C=C2C[C@@H](O)C[C@H](O)C2)C1`, the Relative activity in [1] is given as 1000; in assay [11], 5000; in assay [12] it was 2000. The “Hypercalcemic activity relative to 1,25(OH)2D3 (=100)” value in [2] is given as 13. Moreover, the Relative binding affinity in assay [3] was found to be 45; in assay [4] it was 3.

For the compound `C[C@H](CCCC(C)(C)O)[C@H]1CC[C@H]2/C(=C/C=C3C[C@@H](O)C[C@H](O)C3)CCC[C@]12C`, the Relative activity in assay [1] came to 90. In [2], the “Hypercalcemic activity relative to 1,25(OH)2D3 (=100)” value is 0.3. The Relative binding affinity in assay [3] was found to be 30; in assay [4], 48.

In assay [1], `C=C1/C(=C\C=C2/CCC[C@]3(C)[C@@H]([C@@H](C)CCCC(C)(C)O)CC[C@@H]23)C[C@@H](O)C[C@@H]1O` registered a Relative activity of 3000. Further, the “Hypercalcemic activity relative to 1,25(OH)2D3 (=100)” value in assay [2] is recorded as 800. The Relative binding affinity in assay [3] was 88; in assay [4] it was 0.2.

With `C[C@@H](CCCC(C)(C)O)[C@H](C)[C@@]1(C)CCC/C(=C\C=C2C[C@@H](O)C[C@H](O)C2)C1`, the Relative activity worked out at 70 in assay [1], 85 in assay [11] and 90 in [12]. Moreover, the “Hypercalcemic activity relative to 1,25(OH)2D3 (=100)” value in [2] is given as 25. The Relative binding affinity in assay [3] came to 9; in assay [4], 0.

With `C=C1/C(=C\C=C2/CCC[C@]3(C)[C@@H]([C@@H](C)[C@@H](C)CCC(C)(C)O)CC[C@@H]23)C[C@@H](O)C[C@@H]1O`, the Relative activity in assay [1] was determined as 8. Further, the Relative binding affinity in assay [3] turned out to be 1; in assay [10], 0.25. In addition, the ICA in assay [9] is 0.1.

Compound `C=C1/C(=C\C=C2/CCC[C@]3(C)[C@@H]([C@H](C)[C@@H](C)CCC(C)(C)O)CC[C@@H]23)C[C@@H](O)C[C@@H]1O` yielded a Relative activity in assay [1] of 100. For the same compound, the Relative binding affinity in assay [3] stood at 33; in assay [10] it was 67. The ICA in [9] was 50.
